Results reported in PubChem BioAssay AID504382 (The Scripps Research Institute Molecular Screening Center, 2011).
Screen size: about 2,500 compounds; about 460 (18%) were called active. A selection follows. Unmarked numbers belong to inactive results.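 Rule for the calls: active = mean activation above a cutoff of low control average plus 3 SD from the earlier screen (cut at about 12% in these data); inactive = the rest.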

Assay: compound fluorescence interference without thin filaments, confirmation, artefact control for cardiac RTF calcium sensitizer project, biochemical (AID 504382)
Conditions: IANBD fluorescence interference counterscreen, buffer, EC20 Ca2+; at 7.2 µM; hits give high values; scaled: EC20 calcium 0, EC100 calcium 100
Outline: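 Technique: fluorescence, 480/540 nm / Medium: MOPS-based buffer with KCl, MgCl2, EGTA, NTA, DTT, pH 7.2 / Probe or stimulus: calcium at EC20 level, 0.472 mM final / Repeats: triplicate wells per compound / Times: 15 min compound exposure at 25 °C / Measure: compound fluorescence interference relative to control well signal range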

Row | SMILES | fluorescence artifact activation
1 | Nc1ccn([C@H]2C[C@H](O)[C@@H](CO)O2)c(=O)n1 | 0.1%
2 | CC(=O)Nc1ccc2cc3ccc(NC(C)=O)cc3nc2c1 | 11.6%
3 | COc1ccc(C2c3ccc(O)cc3Oc3ncn(Cc4ccccc4)c(=N)c32)cc1OC (stereo unspecified) | 0.06%
4 | O=C1c2ccccc2-c2c1cccc2C(=O)N1CCCCCC1 | 0.15%
5 | COc1ccc(/C=C2\SC(=S)N(CCCC(=O)Nc3ccccc3C(=O)O)C2=O)cc1OC | 5.03%
6 | CCN(CC)c1ccc(/C=C/C(=O)C2C(=O)C=C(C)OC2=O)cc1 (stereo unspecified) | 0.16%
7 | CCc1cccc2cc3c(N)c(C(=O)Nc4ccc(S(=O)(=O)N5CCCC5)cc4)sc3nc12 | 6.55%
8 | CN(C)S(=O)(=O)c1ccc2c(c1)/C(=C/c1cc3c([nH]1)CCCC3)C(=O)N2 | 3.96%
9 | Nc1nc(SCC(=O)Nc2ccccc2)nc2nc3c(cc12)CCCC3 | 0.24%
10 | NS(=O)(=O)c1ccc(-c2ccc(/C=C3\SC(=S)N(C4CCS(=O)(=O)C4)C3=O)o2)cc1 (stereo unspecified) | 3.08%
11 | Fc1ccc(C2=CC(c3ccco3)n3ncnc3N2)cc1 (stereo unspecified) | 3.08%
12 | CSc1nnc(-c2ccc(S(=O)(=O)N3CCCC3)cc2)n1C | 0.02%
13 | O=C(C1=C(O)C(=O)N(CCN2CCOCC2)C1c1ccc([N+](=O)[O-])cc1)c1cccs1 (stereo unspecified) | 10.2%
14 | C=CCN(C(=O)CNS(=O)(=O)c1ccccc1)C(C(=O)NCCOC)c1ccncc1 (stereo unspecified) | 0.23%
15 | COC(=O)c1cc(NC(=O)c2ccccc2)c(=O)oc1/C=C/Nc1ccc(Oc2ccccc2)cc1 | 18.6% (active)
16 | Oc1cccc(Nc2nc(O)c(/C=C3\C=Nc4ccccc43)s2)c1 | 43% (active)
17 | COc1cccc(CNC(=O)CCS(=O)(=O)c2cc3c(cc2C)NC(=O)CO3)c1 | 0.09%
18 | O=C(NCc1ccco1)/C(=C\c1ccco1)NC(=O)c1ccc(Br)o1 | 24.4% (active)
19 | O=C(Cc1cccs1)N1CCN(S(=O)(=O)c2cc(Cl)ccc2Cl)CC1 | 1.88%
20 | CCCc1ccc(OCc2ccc(C(=O)NN)o2)c(OC)c1 | -0.08%
21 | CCOC(=O)c1ccc[n+](CC(=O)Nc2cc(C(F)(F)F)ccc2Cl)c1 | 2.39%
22 | Cc1cc(C)c(C#N)c(Sc2nnnn2-c2ccccc2)n1 | 11.6%
23 | Cc1cc(S(=O)(=O)Cc2noc(-c3c(C)noc3C)n2)c(C)cc1Cl | -0.02%

Row | SMILES | fluorescence artifact activation
24 | COc1cccc2c1C(=O)c1c(O)c3c(c(O)c1C2=O)CC(O)(C(=O)CO)CC3OC1CC(N(C)C)C(O)C(C)O1 (stereo unspecified) | 40.5% (active)
25 | Cc1ccsc1C1NC(=O)c2c(sc3c2CCN(C)C3)N1 (stereo unspecified) | 28.8% (active)
26 | CCN(CC)c1ccc2cc(-c3nnc(-c4ccncc4)o3)c(=O)oc2c1 | 1.48%
27 | O=c1ccc2c(-c3ccccc3)c3ccc(O)cc3oc-2c1 | 12.3% (active)
28 | Cc1cccc(NC(=O)Cn2cnc3ccc(S(=O)(=O)N4CCC(C)CC4)cc3c2=O)n1 | 3.57%
29 | COC(=O)C/C(O)=C(/N=Nc1cccc(C(F)(F)F)c1)C(=O)OC | 0.94%
30 | CC(OC(=O)c1c2c(nc3ccccc13)/C(=C\c1ccc3c(c1)OCO3)CCC2)C(=O)Nc1ccc(S(N)(=O)=O)cc1 (stereo unspecified) | 0.03%
31 | Cc1ccc(/C=C/C(=O)Nc2cccc3cccnc23)o1 | 4.18%
32 | O=C(O)CCC(=O)NNC(=O)c1ccc(-c2ccccc2)cc1 | 49% (active)
33 | O=C(CC1SC(N2CCCCC2)=NC1=O)Nc1ccc(C(=O)NCc2ccccc2)cc1 (stereo unspecified) | 3.4%
34 | O=C(c1ccco1)N1CCN(c2ncnc3c(-c4ccc(Cl)cc4)nsc23)CC1 | 43.5% (active)
35 | O=C(O)c1ccccc1/C=N/NC(=S)NC1CCCCC1 | 0.11%
36 | COc1cc(/C=C2\SC(=Nc3ccccc3)NC2=O)cc(Cl)c1O | 0.21%
37 | Cn1cccc1/C=C1\SC(=S)N(NC(=O)c2ccc(Cl)cc2)C1=O | 0.86%
38 | N#Cc1cccc(NC(=O)CSc2ccc3c4c(cccc24)C(=O)c2ccccc2-3)c1 | 0.19%
39 | CCOc1cc(/C=C(\C#N)c2nc(-c3cccs3)c(NC(C)=O)s2)ccc1O | -0.03%
40 | O=c1[nH]c2ccc(N=Cc3c(O)ccc4cc(Br)ccc34)cc2[nH]1 | -0.04%
41 | O=C1S/C(=C\c2ccc(N3CCOCC3)o2)C(=O)N1c1ccccc1 | 22.4% (active)
42 | O=C(Nc1ccccc1N1CCOCC1)C1CCN(S(=O)(=O)c2ccccc2F)CC1 | -0.05%
43 | CCOC(=O)c1c(-c2ccccc2Cl)csc1NC(=O)c1cc(S(=O)(=O)N2CCOCC2)ccc1C | -0.04%
44 | CSc1nnnn1-c1c(C)cc(C)cc1C | 0.04%
45 | CCOc1ccc(NC(=O)/C(C#N)=C/c2ccc(N3CCCC3)c(C)c2)cc1 | 0.06%
46 | C/C(=N/NC(=O)CNC(=O)Cc1ccccc1)c1ccco1 | 0%
